Measured values reported in ChEMBL document CHEMBL1250535, “Synthesis, anti-fungal and 1,3-β-D-glucan synthase inhibitory activities of caffeic and quinic acid derivatives” (Bioorg Med Chem, 2010).
In brackets after ≈: the same amount, converted by molar mass. Starred links: 1 amine or outer side, 2 acyl side, 3 side chain; linkers in the order of their positions; H or OH if unused. Positions of bridges follow the written chain, without caps; N, C: chain ends. Non-standard residues stand in square brackets, D forms with d. Residues, ends and D or L forms follow the SMILES beside them. *: point of attachment. Orn(4R-OH,5R-OH) = O=C([C@H](C[C@@H](O)[C@@H](O)N[*:3])N[*:1])[*:2]; hTyr(3S-OH,4S-OH) = N[C@H](C(=O)O)[C@H](O)[C@@H](O)c1ccc(O)cc1; Pro(3S-OH,4S-Me) = C[C@H]1CN[C@H](C(=O)O)[C@H]1O; Palmitoyl = CCCCCCCCCCCCCCCC(=O)*; Hyp = O=C(O)[C@@H]1C[C@@H](O)CN1

Columns and labels:
Beta-1,3-glucan synthase = target: T1, Beta-1,3-glucan synthase (Candida albicans, UniProt O13383); assay: Inhibition of Candida albicans 1,3 beta-D-glucan synthase
T1 sequence (O13383 whole entry): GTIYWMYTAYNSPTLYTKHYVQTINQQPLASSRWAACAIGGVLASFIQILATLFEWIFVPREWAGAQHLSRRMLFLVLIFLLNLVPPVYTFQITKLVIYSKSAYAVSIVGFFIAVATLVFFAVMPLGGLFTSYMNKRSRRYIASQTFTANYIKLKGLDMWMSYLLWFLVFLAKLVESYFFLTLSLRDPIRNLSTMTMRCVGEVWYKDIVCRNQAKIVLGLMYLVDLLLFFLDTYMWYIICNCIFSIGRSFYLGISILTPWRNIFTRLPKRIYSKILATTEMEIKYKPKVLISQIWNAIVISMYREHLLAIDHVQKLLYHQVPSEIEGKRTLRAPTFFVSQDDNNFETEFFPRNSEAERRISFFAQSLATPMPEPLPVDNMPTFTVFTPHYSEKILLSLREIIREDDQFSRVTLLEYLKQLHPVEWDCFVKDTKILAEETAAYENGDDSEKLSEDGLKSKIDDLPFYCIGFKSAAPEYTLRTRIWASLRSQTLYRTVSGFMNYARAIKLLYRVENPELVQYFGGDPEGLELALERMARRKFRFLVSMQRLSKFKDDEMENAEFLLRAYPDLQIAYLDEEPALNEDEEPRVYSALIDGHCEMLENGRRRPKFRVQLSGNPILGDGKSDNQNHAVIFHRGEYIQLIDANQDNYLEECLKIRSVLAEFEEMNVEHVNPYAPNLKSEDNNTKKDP
Outline: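 Membrane-bound enzyme prepared from Candida albicans. Reaction mix: 50 mM Tris–HCl pH 7.5, 0.5 mM EDTA, 25 mM KF, GTPγS, 0.75% BSA, 5.0 mM UDP-Glc, with and without test compound. Started by adding enzyme, run 20 min at 30 °C, stopped by heating 10 min at 96 °C. Glucan formed quantified by a 1,3-β-D-glucan-dependent enzyme cascade (BGSTAR kit).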

Candida albicans = assay: Antifungal activity against Candida albicans by NCCLS method; format: functional
Outline: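 Broth dilution per NCCLS against Candida albicans NBRC 1594.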

| SMILES | IC50 (Beta-1,3-glucan synthase) [µM] | MIC (Candida albicans) [µM] |
| --- | --- | --- |
| CCCCCCCCOc1ccc(NC(=O)/C=C/c2ccc(O)c(O)c2)cc1 | > 84 | 84 (≈ 32.2 µg/mL) |
| CCCCCCCCCCCCCCCC(=O)N[C@H]1C[C@@H](O)[C@@H](O)NC(=O)[C@@H]2[C@@H](O)[C@@H](C)CN2C(=O)[C@H]([C@@H](C)O)NC(=O)[C@H]([C@H](O)[C@@H](O)c2ccc(O)cc2)NC(=O)[C@@H]2C[C@@H](O)CN2C(=O)[C@H]([C@@H](C)O)NC1=O [ACULEACIN A] (Palmitoyl-[Orn(4R-OH,5R-OH)]T[Hyp][hTyr(3S-OH,4S-OH)]T[Pro(3S-OH,4S-Me)]; lactam 1-C) | 8 | 0.23 (≈ 0.238 µg/mL) |
| CCCCCCCCOc1ccc(NC(=O)C(CC(=O)O)NC(=O)[C@]2(O)C[C@@H](O)[C@@H](O)[C@H](OC(=O)/C=C/c3ccc(O)c(O)c3)C2)cc1 (some centres undefined) | > 48 | 48 (≈ 32.3 µg/mL) |
| CCCCCCCCOc1ccc(NC(=O)C(CCCN)NC(=O)[C@]2(O)C[C@@H](O)[C@@H](O)[C@H](OC(=O)/C=C/c3ccc(O)c(O)c3)C2)cc1 (some centres undefined) | 15 | 6 (≈ 4.03 µg/mL) |
| O=C(/C=C/c1ccc(O)c(O)c1)O[C@@H]1C[C@](O)(C(=O)O)C[C@@H](O)[C@H]1O [CHLOROGENIC ACID] | > 90 | > 181 |
| CCCCCCCCOc1ccc(NC(=O)C(NC(=O)/C=C/c2ccc(O)c(O)c2)C(C)O)cc1 (centres undefined) | > 66 | 8.3 (≈ 4.02 µg/mL) |
| CCCCCCCCOc1ccc(NC(=O)[C@]2(O)C[C@@H](O)[C@@H](O)[C@H](OC(=O)/C=C/c3ccc(O)c(O)c3)C2)cc1 | 41 | 14 (≈ 7.81 µg/mL) |
| CCCCCCCCOc1ccc(NC(=O)C(CCCNC(=O)OC(C)(C)C)NC(=O)/C=C/c2ccc(O)c(O)c2)cc1 (centres undefined) | 52 | 27 (≈ 16.1 µg/mL) |
| CCCCCCCCOc1ccc(NC(=O)C(CC(=O)O)NC(=O)/C=C/c2ccc(O)c(O)c2)cc1 (centres undefined) | > 64 | 64 (≈ 31.9 µg/mL) |
| CCCCCCCCOc1ccc(NC(=O)C(NC(=O)[C@]2(O)C[C@@H](O)[C@@H](O)[C@H](O)C2)C(C)O)cc1 (some centres undefined) | > 65 | > 129 |
| CCCCCCCCOc1ccc(NC(=O)C(NC(=O)[C@]2(O)C[C@@H](O)[C@@H](O)[C@H](OC(=O)/C=C/c3ccc(O)c(O)c3)C2)C(C)O)cc1 (some centres undefined) | > 49 | 12 (≈ 7.9 µg/mL) |
| CCCCCCCCOc1ccc(NC(=O)C(CCCN)NC(=O)[C@]2(O)C[C@@H](O)[C@@H](O)[C@H](O)C2)cc1 (some centres undefined) | 53 | 16 (≈ 8.15 µg/mL) |
| CCCCCCCCOc1ccc(NC(=O)C(CCCN)NC(=O)/C=C/c2ccc(O)c(O)c2)cc1 (centres undefined) | 22 | 4 (≈ 1.99 µg/mL) |
| CCCCCCCCOc1ccc(NC(=O)C(CC(=O)OC(C)(C)C)NC(=O)/C=C/c2ccc(O)c(O)c2)cc1 (centres undefined) | 58 | 29 (≈ 16.1 µg/mL) |
| CCCCCCCCOc1ccc(NC(=O)[C@]2(O)C[C@@H](O)[C@@H](O)[C@H](O)C2)cc1 | > 81 | 81 (≈ 32 µg/mL) |
| CCCCCCCCOc1ccc(NC(=O)C(NC(=O)/C=C/c2ccc(O)c(O)c2)C(C)OC(C)(C)C)cc1 (centres undefined) | 37 | 15 (≈ 8.11 µg/mL) |
| CCCCCCCCOc1ccc(NC(=O)C(CC(=O)O)NC(=O)[C@]2(O)C[C@@H](O)[C@@H](O)[C@H](O)C2)cc1 (some centres undefined) | > 63 | > 125 |
